ChEMBL document CHEMBL4257452, “A mini-library system to investigate non-essential residues of lipid-phosphatidylserine (PS) binding peptide-peptoid hybrid PPS1” (Medchemcomm, 2017)
Active and inactive are the calls of the source. The rule behind the calls is not given here. Starred links: 1 amine or outer side, 2 acyl side, 3 side chain; linkers in the order of their positions; H or OH if unused. Positions of bridges follow the written chain, without caps; N, C: chain ends. Non-standard residues stand in square brackets, D forms with d. Residues, ends and D or L forms follow the SMILES beside them. Chains are numbered I, II in the order given. Gly(N-piperonyl) = O=C(O)CNCc1ccc2c(c1)OCO2; N(4-MeOBn)Gly = COc1ccc(CNCC(=O)O)cc1; X2 = CC(CN(CC(=O)[*:2])[*:1])c1ccccc1; X3 = CC(c1ccccc1)N(CC(=O)[*:2])[*:1]

Assays:
HCC4017 [1] = assay: Cytotoxicity against human HCC4017 cells assessed as reduction in cell viability at 20 uM after 24 hrs by MTS assay; assay type: functional, cell-based
How it was run: (§1)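 HCC4017 cells (RPMI, 5% FBS) and HBEC-3KT normal lung cells (KSFM with recombinant human EGF and bovine pituitary extract) were plated at 10 000 cells/well in triplicate and left to adhere overnight. They were exposed to 1 or 20 μM compound for 24 h. MTS reagent was then added for 2 h and absorbance read at 490 nm. Viability is % of untreated control wells.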

HCC4017 [2] = assay: Cytotoxicity against human HCC4017 cells assessed as reduction in cell viability up to 100 uM after 24 hrs by MTS assay; assay type: functional, cell-based; settings: in the assay text read “up to 50 uM” for “up to 100 uM”
How it was run: (§2)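 HCC4017 lung cancer cells (RPMI, 5% FBS) were seeded at 10 000 cells/well in triplicate and adhered overnight. Purified compounds were given as a concentration gradient for 24 h. MTS reagent was added for 2 h and absorbance read at 490 nm. IC50 was taken from the viability curves.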

HCC4017 [3] = assay: Cytotoxicity against human HCC4017 cells assessed as reduction in cell viability after 24 hrs by MTS assay; assay type: functional, cell-based; settings: HCC4017, 24 h; how it was run: as §2
HCC4017 [4] = assay: Cytotoxicity against human HCC4017 cells assessed as reduction in cell viability up to 100 uM after 24 hrs by calcein-AM dye based fluorescence assay; assay type: functional; settings: in the assay text read “up to 50 uM” for “up to 100 uM”
How it was run: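 HCC4017 cells were seeded at 10 000 cells/well in triplicate, adhered overnight, and treated with a graded series of compounds for 24 h. Medium was replaced with PBS containing calcein AM (1 mM as printed) for 15 min at room temperature. Fluorescence emission was read at 520 nm.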

HCC4017 [5] = assay: Cytotoxicity against human HCC4017 cells assessed as reduction in cell viability at 1 uM after 24 hrs by MTS assay; assay type: functional, cell-based; how it was run: as §1
[6] = Cytotoxicity against human HBEC3-KT cells assessed as reduction in cell viability at 1 uM after 24 hrs by MTS assay; assay type: cell-based; how it was run: as §1
[7] = Cytotoxicity against human HBEC3-KT cells assessed as reduction in cell viability at 20 uM after 24 hrs by MTS assay; assay type: cell-based; how it was run: as §1

| Compound | Activity (HCC4017 [1]) | Activity (HCC4017 [2]) | IC50 (HCC4017 [3]) [µM] | Activity (HCC4017 [4]) | Activity (HCC4017 [5]) | Activity [6] | Activity [7] |
| --- | --- | --- | --- | --- | --- | --- | --- |
| COc1ccc(CN(CC(=O)NC(CCC(=O)O)C(=O)NC(CCCCN)C(=O)NC(CCCCN)C(=O)NC(CCSC)C(=O)NCCCCC(NC(=O)C(CCSC)NC(=O)C(CCCCN)NC(=O)C(CCCCN)NC(=O)C(CCC(=O)O)NC(=O)CN(Cc2ccc(OC)cc2)C(=O)CN(C(=O)CN(Cc2ccc3c(c2)OCO3)C(=O)CNC(C)c2ccccc2)C(C)c2ccccc2)C(N)=O)C(=O)CN(C(=O)CN(Cc2ccc3c(c2)OCO3)C(=O)CNC(C)c2ccccc2)C(C)c2ccccc2)cc1 (stereo not drawn) (I: H-[X3][Gly(N-piperonyl)][X3][N(4-MeOBn)Gly]EKKMK-NH2 / II: H-[X3][Gly(N-piperonyl)][X3][N(4-MeOBn)Gly]EKKM; amide I:9-II:C; configuration not given here) | inactive | inactive | – | – | – | – | – |
| COc1ccc(CN(CC(=O)N(CC(=O)NC(CCCCN)C(=O)NC(CCCCN)C(=O)NC(CCSC)C(=O)NCCCCC(NC(=O)C(CCSC)NC(=O)C(CCCCN)NC(=O)C(CCCCN)NC(=O)CN(CC(C)c2ccccc2)C(=O)CN(Cc2ccc(OC)cc2)C(=O)CN(C(=O)CN(Cc2ccc3c(c2)OCO3)C(=O)CNC(C)c2ccccc2)C(C)c2ccccc2)C(N)=O)CC(C)c2ccccc2)C(=O)CN(C(=O)CN(Cc2ccc3c(c2)OCO3)C(=O)CNC(C)c2ccccc2)C(C)c2ccccc2)cc1 (stereo not drawn) (I: H-[X3][Gly(N-piperonyl)][X3][N(4-MeOBn)Gly][X2]KKMK-NH2 / II: H-[X3][Gly(N-piperonyl)][X3][N(4-MeOBn)Gly][X2]KKM; amide I:9-II:C; configuration not given here) | Active | – | 7 to 10 | Active | inactive | Non-Toxic | Non-Toxic |
